Here are results for 17 compounds from ChEMBL document CHEMBL3400094, “Synthesis and SAR study of potent and selective PI3Kδ inhibitors” (Bioorg Med Chem Lett, 2015).

pIC50: −log10 of the molar value.

Series [1] has as its target Phosphatidylinositol 4,5-bisphosphate 3-kinase catalytic subunit gamma isoform (Homo sapiens, UniProt P48736). In words: Inhibition of PI3Kgamma (unknown origin) by biochemical Alphascreen assay. A general note: Alpha assays give light when donor and acceptor beads are brought close together.
The target in series [2] is T1, Phosphatidylinositol 4,5-bisphosphate 3-kinase catalytic subunit delta isoform (Homo sapiens, UniProt O00329).
T1 sequence (O00329 whole entry): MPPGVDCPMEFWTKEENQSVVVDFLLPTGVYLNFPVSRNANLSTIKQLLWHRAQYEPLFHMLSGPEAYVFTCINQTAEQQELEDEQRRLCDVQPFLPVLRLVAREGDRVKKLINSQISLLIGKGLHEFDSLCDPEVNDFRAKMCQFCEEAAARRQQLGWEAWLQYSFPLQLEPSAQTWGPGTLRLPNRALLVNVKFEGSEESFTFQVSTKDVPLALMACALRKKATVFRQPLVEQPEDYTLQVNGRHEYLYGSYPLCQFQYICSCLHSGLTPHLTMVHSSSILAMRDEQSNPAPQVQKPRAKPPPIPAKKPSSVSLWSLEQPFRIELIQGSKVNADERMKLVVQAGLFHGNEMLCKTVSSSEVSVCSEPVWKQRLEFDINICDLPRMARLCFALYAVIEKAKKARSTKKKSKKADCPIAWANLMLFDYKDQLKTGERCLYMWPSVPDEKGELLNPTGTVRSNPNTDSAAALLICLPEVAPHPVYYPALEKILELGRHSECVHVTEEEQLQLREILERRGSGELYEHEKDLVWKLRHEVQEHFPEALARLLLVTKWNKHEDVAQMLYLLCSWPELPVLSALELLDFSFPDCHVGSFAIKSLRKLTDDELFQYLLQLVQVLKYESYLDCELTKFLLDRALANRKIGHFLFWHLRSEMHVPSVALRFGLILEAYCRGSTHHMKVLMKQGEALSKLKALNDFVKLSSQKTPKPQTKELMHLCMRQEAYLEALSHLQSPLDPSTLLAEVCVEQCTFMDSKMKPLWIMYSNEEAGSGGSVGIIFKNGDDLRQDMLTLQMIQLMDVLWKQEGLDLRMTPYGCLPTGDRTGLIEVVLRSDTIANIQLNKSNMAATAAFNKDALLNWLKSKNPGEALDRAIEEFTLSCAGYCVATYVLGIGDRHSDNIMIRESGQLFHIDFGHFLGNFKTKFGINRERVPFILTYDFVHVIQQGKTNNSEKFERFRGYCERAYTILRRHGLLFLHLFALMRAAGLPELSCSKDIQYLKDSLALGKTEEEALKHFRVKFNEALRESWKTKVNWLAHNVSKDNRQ
The series can be described thus: Inhibition of PI3Kdelta (unknown origin) assessed as inhibition of AKT phosphorylation by cell-based HTRF assay.

Series [3] addresses Phosphatidylinositol 4,5-bisphosphate 3-kinase catalytic subunit beta isoform (Homo sapiens, UniProt P42338). In words: Inhibition of PI3Kbeta (unknown origin) by biochemical Alphascreen assay.
Series [4] has as its target T1, Phosphatidylinositol 4,5-bisphosphate 3-kinase catalytic subunit delta isoform. In words: Inhibition of PI3Kdelta (unknown origin) by biochemical Alphascreen assay.
The target in series [5] is Phosphatidylinositol 4,5-bisphosphate 3-kinase catalytic subunit alpha isoform (Homo sapiens, UniProt P42336). The series can be described thus: Inhibition of PI3Kalpha (unknown origin) by biochemical Alphascreen assay.
Sequence of Phosphatidylinositol 4,5-bisphosphate 3-kinase catalytic subunit alpha isoform (P42336 whole entry, canonical isoform): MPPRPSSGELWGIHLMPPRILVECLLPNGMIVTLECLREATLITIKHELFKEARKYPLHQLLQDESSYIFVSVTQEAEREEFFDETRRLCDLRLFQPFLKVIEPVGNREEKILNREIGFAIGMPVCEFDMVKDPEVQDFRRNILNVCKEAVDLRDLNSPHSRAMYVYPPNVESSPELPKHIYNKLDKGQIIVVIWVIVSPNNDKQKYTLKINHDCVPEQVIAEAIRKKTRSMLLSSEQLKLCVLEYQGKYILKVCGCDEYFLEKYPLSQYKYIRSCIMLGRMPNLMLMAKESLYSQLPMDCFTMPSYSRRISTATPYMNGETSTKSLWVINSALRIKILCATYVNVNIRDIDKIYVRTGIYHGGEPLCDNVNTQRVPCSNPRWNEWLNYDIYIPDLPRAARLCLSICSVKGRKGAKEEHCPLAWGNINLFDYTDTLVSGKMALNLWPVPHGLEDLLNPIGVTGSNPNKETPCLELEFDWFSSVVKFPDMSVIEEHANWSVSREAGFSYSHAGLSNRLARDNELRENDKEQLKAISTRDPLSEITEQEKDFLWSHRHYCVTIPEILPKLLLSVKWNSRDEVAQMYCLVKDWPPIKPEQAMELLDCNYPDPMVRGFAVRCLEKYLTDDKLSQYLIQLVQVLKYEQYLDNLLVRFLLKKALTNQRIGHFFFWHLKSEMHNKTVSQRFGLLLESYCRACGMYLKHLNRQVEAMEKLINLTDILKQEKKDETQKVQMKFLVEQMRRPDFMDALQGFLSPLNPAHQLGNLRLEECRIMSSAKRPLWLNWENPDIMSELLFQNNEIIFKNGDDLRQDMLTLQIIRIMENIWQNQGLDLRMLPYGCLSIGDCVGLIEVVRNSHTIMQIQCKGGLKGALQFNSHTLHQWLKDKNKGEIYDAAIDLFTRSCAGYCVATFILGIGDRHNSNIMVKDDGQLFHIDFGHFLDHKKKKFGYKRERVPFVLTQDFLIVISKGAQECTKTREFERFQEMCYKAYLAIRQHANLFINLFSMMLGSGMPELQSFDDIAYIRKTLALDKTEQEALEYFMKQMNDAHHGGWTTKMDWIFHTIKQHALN
A short description of series [6]: Clearance in Sprague-Dawley rat at 0.5 mg/kg, iv and 2 to 10 mg/kg, po. Type of series: ADME, organism-based. To be noted: in vivo. In short, it runs like this: (§1)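 Male Sprague-Dawley rats, n=3. Compounds formulated for iv dosing at 0.5 mg/kg or oral dosing at 2-10 mg/kg.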
Series [7] in a line: Metabolic stability assessed as glutathione adduct formation of SO2Me after 30 mins. To be noted: 0.5 h. Type of series: ADME.
Series [8] is described as follows: Oral bioavailability in Sprague-Dawley rat at 2 to 10 mg/kg. The class given is ADME, organism-based. As to conditions: in vivo. A digest of the protocol: as §1

Sequence of Phosphatidylinositol 4,5-bisphosphate 3-kinase catalytic subunit gamma isoform (P48736 whole entry, canonical isoform): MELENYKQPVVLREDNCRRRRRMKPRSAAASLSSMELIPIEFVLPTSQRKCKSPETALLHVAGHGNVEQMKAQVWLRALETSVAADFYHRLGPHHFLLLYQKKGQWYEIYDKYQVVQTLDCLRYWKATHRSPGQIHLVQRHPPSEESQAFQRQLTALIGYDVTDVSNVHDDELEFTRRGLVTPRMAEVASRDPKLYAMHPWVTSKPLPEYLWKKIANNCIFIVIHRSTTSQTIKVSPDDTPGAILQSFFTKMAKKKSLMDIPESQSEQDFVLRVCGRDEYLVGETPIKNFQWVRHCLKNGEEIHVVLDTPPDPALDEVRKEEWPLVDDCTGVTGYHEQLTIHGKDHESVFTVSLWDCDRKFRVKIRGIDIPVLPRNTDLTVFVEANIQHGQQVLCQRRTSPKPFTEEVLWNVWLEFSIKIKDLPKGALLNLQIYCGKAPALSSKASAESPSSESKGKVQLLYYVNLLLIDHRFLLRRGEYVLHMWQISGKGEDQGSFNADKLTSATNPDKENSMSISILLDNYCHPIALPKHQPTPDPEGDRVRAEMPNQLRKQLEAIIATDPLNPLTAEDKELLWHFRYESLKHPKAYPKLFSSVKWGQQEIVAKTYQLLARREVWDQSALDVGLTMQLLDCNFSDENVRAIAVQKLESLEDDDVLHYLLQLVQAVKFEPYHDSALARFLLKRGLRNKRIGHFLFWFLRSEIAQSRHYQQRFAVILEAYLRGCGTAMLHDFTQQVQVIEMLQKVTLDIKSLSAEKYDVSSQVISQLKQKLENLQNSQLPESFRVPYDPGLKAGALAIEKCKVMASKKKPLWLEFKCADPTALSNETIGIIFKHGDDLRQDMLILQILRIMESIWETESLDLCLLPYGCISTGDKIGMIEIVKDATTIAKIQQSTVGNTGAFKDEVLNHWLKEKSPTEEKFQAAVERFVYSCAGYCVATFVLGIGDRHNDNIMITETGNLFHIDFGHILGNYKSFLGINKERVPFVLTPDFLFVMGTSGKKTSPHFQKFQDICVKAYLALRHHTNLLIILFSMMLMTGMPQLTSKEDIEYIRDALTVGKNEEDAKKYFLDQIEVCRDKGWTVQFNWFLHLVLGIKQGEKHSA
Sequence of Phosphatidylinositol 4,5-bisphosphate 3-kinase catalytic subunit beta isoform (P42338 whole entry, canonical isoform): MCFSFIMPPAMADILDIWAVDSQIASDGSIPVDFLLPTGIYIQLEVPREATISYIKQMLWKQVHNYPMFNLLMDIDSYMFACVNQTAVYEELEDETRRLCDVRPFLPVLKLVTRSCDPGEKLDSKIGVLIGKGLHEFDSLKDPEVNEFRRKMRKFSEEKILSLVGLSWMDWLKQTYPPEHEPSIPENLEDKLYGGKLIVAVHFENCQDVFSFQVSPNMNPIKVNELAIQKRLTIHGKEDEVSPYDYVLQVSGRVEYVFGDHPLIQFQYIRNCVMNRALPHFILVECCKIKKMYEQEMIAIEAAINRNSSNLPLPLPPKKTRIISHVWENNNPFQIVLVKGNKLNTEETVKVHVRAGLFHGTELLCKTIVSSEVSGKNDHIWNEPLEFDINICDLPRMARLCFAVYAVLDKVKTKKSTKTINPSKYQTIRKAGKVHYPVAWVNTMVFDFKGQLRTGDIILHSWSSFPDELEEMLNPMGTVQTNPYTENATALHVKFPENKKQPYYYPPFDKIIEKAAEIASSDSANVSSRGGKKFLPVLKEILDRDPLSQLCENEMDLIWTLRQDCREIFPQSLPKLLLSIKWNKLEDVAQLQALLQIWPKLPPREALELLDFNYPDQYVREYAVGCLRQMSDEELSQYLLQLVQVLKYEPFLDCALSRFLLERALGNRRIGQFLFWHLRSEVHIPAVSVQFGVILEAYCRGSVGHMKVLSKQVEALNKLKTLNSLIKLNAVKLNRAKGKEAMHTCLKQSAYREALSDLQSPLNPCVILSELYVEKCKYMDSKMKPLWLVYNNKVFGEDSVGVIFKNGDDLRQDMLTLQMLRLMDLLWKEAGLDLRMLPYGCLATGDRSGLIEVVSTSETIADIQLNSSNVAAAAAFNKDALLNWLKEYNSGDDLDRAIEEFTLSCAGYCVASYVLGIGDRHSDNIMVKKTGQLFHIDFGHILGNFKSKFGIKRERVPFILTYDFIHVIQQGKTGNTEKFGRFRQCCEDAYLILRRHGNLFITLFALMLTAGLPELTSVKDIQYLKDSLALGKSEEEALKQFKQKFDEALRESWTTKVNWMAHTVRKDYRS

In general, pIC50 refers to −log10 of the IC50, conventionally taken in molar units. On to `C[C@H](Nc1ncnc(N)c1C#N)c1nc2ccc(F)cc2c(NCCS(C)(=O)=O)c1-c1ccccc1`, for which the pIC50 was 7.72 in series [1]; 9.30 in series [2]; 6.30 in series [3]; 9.70 in series [4]; 6.05 in series [5].
Consider `COCc1c(-c2ccccn2)c([C@H](C)Nc2ncnc(N)c2C#N)nc2ccc(F)cc12`, for which the pIC50 in series [1] was 5.31; in series [2], 8.51; in series [3], 5.39; in series [4] it was 7.80.
In the case of `C[C@H](Nc1ncnc(N)c1C#N)c1nc2ccc(F)cc2c(S(C)(=O)=O)c1-c1ccccc1`, the pIC50 in series [1] was 6.66; in series [2], 10.00; in series [3], 6.29; in series [4], 9.15; in series [5], 6.04. For the same compound, the clearance in series [6] is 167 mL/min/kg. In addition, the Stability entry in series [7] is reported as “Unstable”.
On to `COc1c(-c2ccccc2)c([C@H](C)Nc2ncnc(N)c2C#N)nc2ccc(F)cc12`, for which the pIC50 in series [1] is 7.96; in series [2], 9.10; in series [3], 8.09; in series [4], 8.92; in series [5], 6.38.
In the case of `C[C@H](Nc1ncnc(N)c1C#N)c1nc2ccc(F)cc2c([S+]([O-])CCO)c1-c1ccccc1` (some centres not stated), the pIC50 was 6.42 in series [1], 6.80 in series [3], 8.60 in series [4] and 6.21 in series [5].
Turning to `COCCNc1c(-c2ccccc2)c([C@H](C)Nc2ncnc(N)c2C#N)nc2ccc(F)cc12`, the pIC50 was 7.89 in series [1]; 8.62 in series [2]; 6.38 in series [3]; 9.22 in series [4]; 5.97 in series [5].
With `C[C@H](Nc1ncnc(N)c1C#N)c1nc2ccc(F)cc2c(NCCN(C)C)c1-c1ccccc1`, the pIC50 was 5.80 in series [1], 5.30 in series [3], 8.77 in series [4] and 5.80 in series [5].
With `C[C@H](Nc1ncnc(N)c1C#N)c1nc2ccc(F)cc2c(N2CC(O)C2)c1-c1ccccn1`, the pIC50 was 6.29 in series [1]; 8.85 in series [2]; 6.55 in series [3]; 7.74 in series [4]; 5.92 in series [5].
For `C[C@H](Nc1ncnc(N)c1C#N)c1nc2ccc(F)cc2c(N2CCOCC2)c1-c1ccccn1` the same measures were 6.70, 8.92, 7.10, 8.92 and 6.08.
Usually bioavailability stands for the share of a dose that reaches the circulation, judged against a reference dose that is usually intravenous. In the case of `C[C@H](Nc1ncnc(N)c1C#N)c1nc2ccc(F)cc2c(-c2ccccn2)c1-c1ccccn1`, the clearance in series [6] is 0.95 mL/min/kg. Moreover, the bioavailability in series [8] came to 51%.
Take `Cc1cccnc1-c1c(-c2ccccn2)c([C@H](C)Nc2ncnc(N)c2C#N)nc2ccc(F)cc12`: the pIC50 is less than 4.70 in series [1], less than 4.70 in series [3], 7.82 in series [4] and less than 4.70 in series [5]. The clearance in series [6] is 3.5 mL/min/kg.
Turning to `CC(Nc1ncnc(N)c1C#N)c1nc2ccc(F)cc2c(O)c1-c1ccccc1` (racemic), the pIC50 is 6.68 in series [1]; 8.55 in series [2]; less than 4.70 in series [3]; 7.80 in series [4]; less than 4.70 in series [5]. This compound showed a clearance in series [6] of 11.7 mL/min/kg. The bioavailability in series [8] was 15%.
Consider `CC(Nc1ncnc(N)c1C#N)c1nc2ccc(F)cc2c(NCCO)c1-c1ccccc1` (racemic), for which the negative-log IC50 (pIC50) in series [1] was 6.92; in series [2], 8.51; in series [3] it was 6.34; in series [4], 9.40; in series [5] it was 5.92.
In the case of `CC(Nc1ncnc(N)c1C#N)c1nc2ccc(F)cc2cc1-c1ccccn1` (racemic), the pIC50 in series [1] is 5.96; in series [3] it was less than 4.70; in series [4], 8.06; in series [5], less than 4.70.
For `CC(Nc1ncnc(N)c1C#N)c1nc2ccc(F)cc2c(Cl)c1-c1ccccn1` (racemic), the pIC50 in series [1] is 6.60; in series [2], 7.96; in series [3] it was 6.64; in series [4], 8.40; in series [5], 5.86.
For `CC(Nc1ncnc(N)c1C#N)c1nc2ccc(F)cc2c(N(C)C)c1-c1ccccn1` (racemic), in that order: 6.54, 8.44, 6.15, 8.85 and 5.94.
As to `CC(Nc1ncnc(N)c1C#N)c1nc2ccc(F)cc2c(C#N)c1-c1ccccn1` (racemic), the negative logarithm of the IC50 (pIC50) in series [1] was 5.85; in series [2] it was 7.92; in series [3], 6.62; in series [4], 8.08; in series [5] it was 5.36.
